Assay results from different studies.
Each line is one published result; the experiments were not run side by side.
Target: RAF proto-oncogene serine/threonine-protein kinase (RAF1, Homo sapiens, UniProt P04049)

COc1cnc(Nc2cccc(S(N)(=O)=O)c2)nc1N1CCN(c2ccccc2)CC1 — remaining binding (binding, competition with immobilised ligand; 1 µM): 100%
O=C(NCC1CCOCC1)c1n[nH]cc1NC(=O)c1c(F)cccc1F — remaining binding (binding, competition with immobilised ligand; 1 µM): 58%
C[C@@H]1CN(c2ccc3ncc(-c4ccc5[nH]nc(C6CC6)c5c4)n3n2)C[C@H](C)O1 — remaining binding (binding, competition with immobilised ligand; 0.5 µM): 100%
CN(C)c1nccc(-c2cnn3ncccc23)n1 — remaining binding (binding; 1 µM): 100%
O=C(c1ccc(Nc2nccc(-c3cc4ccccc4s3)n2)cc1)N1CCC(N2CCCC2)CC1 — remaining binding (binding, competition with immobilised ligand; 1 µM): 84%
c1cncc(-c2cccc(Nc3nccc(NC4CCCCC4)n3)c2)c1 — remaining binding (binding, competition with immobilised ligand; 10 µM): 94%
CC(=O)C1=C(C)N(c2cccc(C(F)(F)F)c2)C(=O)N[C@@H]1c1ccc(C#N)nc1 — remaining binding (cell-free assay, competition with immobilised ligand; 1 µM): 100%
C[C@@H]1CCN(c2nccc(-c3cnn4ncccc34)n2)C1 — remaining binding (binding; 1 µM): 100%
Cc1cnc(Nc2ccc(C(=O)N3CCC(N4CCCC4)CC3)cc2)nc1-c1cc2ccccc2s1 — remaining binding (binding, competition with immobilised ligand; 1 µM): 60%
CC(C)(O)c1cncc(-c2nc3ccc(F)cc3n2C2CC2)c1 — remaining binding (cell-free assay, competition with immobilised ligand; 1 µM): 83%
Cc1cnn2ncc(-c3ccnc(N(C)C)n3)c2c1 — remaining binding (binding; 1 µM): 100%
FC(F)(F)Oc1cccc(-c2cnc3ccc(-c4ccncc4)nn23)c1 — remaining binding (cell-free assay, competition with immobilised ligand; 5 µM): 71%
CN(C)c1nccc(-c2cnc3ncccn23)n1 — remaining binding (binding; 1 µM): 67%
Cc1c(C(=O)O)cc(-c2ccc(C3CCNCC3)cc2)c2ccc(-c3ccc(C(F)(F)F)cc3)cc12 — remaining binding (binding, competition with immobilised ligand; 1 µM): 80%
COc1ccnn2ncc(-c3ccnc(N(C)C)n3)c12 — remaining binding (binding; 1 µM): 100%
Nc1ncc2c(n1)-c1c([nH]c3ccc(C#CC4CC4)cc13)CCCC2 — remaining binding (binding, competition with immobilised ligand; 1 µM): 79%
CN(c1ccnc(CNc2nc(Nc3ccc4c(c3)CC(=O)N4)ncc2C(F)(F)F)n1)S(C)(=O)=O — remaining binding (cell-free assay, competition with immobilised ligand; 1 µM): 85%
C[C@@H](c1ccc(-n2cnc3c(N)ncnc32)cc1)N1CCc2nn(C)c(Cc3ccccc3)c2C1=O — remaining binding (binding, competition with immobilised ligand; 0.1 µM): 93%
COc1cc(-c2cn(C3CCc4c(F)cccc4N(CC(F)(F)F)C3=O)nn2)ccc1-n1cnc(C)c1 (stereo not drawn) — remaining binding (cell-free assay, competition with immobilised ligand; 1 µM): 100%
N[C@@H]1CCN(c2nccc(-c3cnn4ncccc34)n2)C1 — remaining binding (binding; 1 µM): 80%
O=C(N1CCS(=O)(=O)CC1)N1C[C@H](c2ccc(OC(F)(F)F)cc2)C[C@H](c2nc(C3CC3)no2)C1 — remaining binding (cell-free assay, competition with immobilised ligand; 1 µM): 100%
C=CC(=O)N1CCC(C(=O)NCC(=O)N2CCN(c3nc(-c4cnc(N)nc4C(F)F)nc(N4CCOCC4)n3)CC2)CC1 — remaining binding (binding, competition with immobilised ligand; 1 µM): 93%
c1cnn2ncc(-c3ccnc(N4CCC45COC5)n3)c2c1 — remaining binding (binding; 1 µM): 73%
Cn1cc(Cl)c2c(Oc3c(F)cc(Nc4cc(Cl)nc(N)n4)cc3F)ccnc21 — remaining binding (cell-free assay, competition with immobilised ligand; 0.1 µM): 91%
